For this experiment, the target named is T1, Signal transducer and activator of transcription 1-alpha/beta (Homo sapiens, UniProt P42224).
T1 sequence (P42224 whole entry): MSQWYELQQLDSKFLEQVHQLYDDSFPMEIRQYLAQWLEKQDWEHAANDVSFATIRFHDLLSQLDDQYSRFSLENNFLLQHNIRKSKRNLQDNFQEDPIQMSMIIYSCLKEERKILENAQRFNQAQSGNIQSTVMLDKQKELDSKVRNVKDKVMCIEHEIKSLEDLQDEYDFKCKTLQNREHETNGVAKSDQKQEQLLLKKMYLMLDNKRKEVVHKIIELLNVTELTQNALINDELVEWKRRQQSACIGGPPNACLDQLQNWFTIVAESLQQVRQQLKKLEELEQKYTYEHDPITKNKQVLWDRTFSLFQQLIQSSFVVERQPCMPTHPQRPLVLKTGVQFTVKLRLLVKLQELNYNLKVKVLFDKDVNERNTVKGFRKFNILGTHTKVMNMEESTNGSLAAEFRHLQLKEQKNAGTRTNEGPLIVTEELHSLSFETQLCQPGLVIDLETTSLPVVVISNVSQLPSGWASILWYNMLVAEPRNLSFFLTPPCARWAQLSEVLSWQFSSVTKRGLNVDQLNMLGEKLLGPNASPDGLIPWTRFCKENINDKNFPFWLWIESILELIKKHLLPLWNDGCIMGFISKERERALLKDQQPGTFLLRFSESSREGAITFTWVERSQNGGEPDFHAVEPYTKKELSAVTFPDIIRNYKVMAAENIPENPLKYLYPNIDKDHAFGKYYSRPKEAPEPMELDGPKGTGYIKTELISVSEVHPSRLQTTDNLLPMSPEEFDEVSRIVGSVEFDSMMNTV
As to the kind of experiment: Inhibition of IFN-gamma-induced STAT1 transcriptional activity in human HepG2 cells by luciferase reporter gene assay. The procedure, abridged: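 STAT1-dependent luciferase reporter assay in HepG2 cells with IFN-γ stimulation; mean ± SD of at least three independent experiments.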
(Reporter assays use an easily measured gene product as a stand-in for the process of interest.)

Among the data in BindingDB's records for doi:10.1016/j.ejmech.2021.113333 (Fudan University, 2021) are IC50 values, retold here.

By IC50 is commonly meant the concentration needed to halve the response being measured.

For `CCCC(C)Oc1ccc(C(=O)Nc2ccc3nc(SCC(=O)N[C@@H](C)c4ccccc4)sc3c2)c(OC)c1C` (some centres not stated), half-maximal inhibition (IC50) required 350 nM.
The result for `CCCC(C)Oc1ccc(C(=O)Nc2ccc3nc(SCC(=O)N[C@@H](C)c4ccc(OC)cc4)sc3c2)c(OC)c1C` (some centres not stated) reads 320 nM.
